Body weight and tumor inhibition rate data for one compound are collected here from publication PMC7016295 (Acta Pharmaceutica Sinica. B, 2019).

In the series the test system is xenograft tumors of murine glioma GL261 cells. In words: GL261 xenograft tumor model. The format is in vivo, C57BL/6 mice. A digest of the protocol: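 About 3 × 10⁶ GL261 cells implanted subcutaneously at the left scapula of male C57BL/6 mice (6–8 weeks). At 100–300 mm³, mice randomized (n = 7/group). Vehicle (0.5% methylcellulose) oral daily. TMZ 100 mg/kg oral every 2 days, alone or with 50 mg/kg. Endpoint: tumour weight; body weight; CD31 immunohistochemistry (1:200) on 4 μm paraffin sections.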

For `Cn1nnc2c(C(N)=O)ncn2c1=O` [TMZ, temozolomide], the body weight result (GL261 xenograft mice, vs control (co-treatment vs TMZ group)) is “significantly decreased”. Moreover, the tumor inhibition rate (TMZ only, 100 mg/kg oral every 2 days) came out at 34.15%.
